From PubChem
TRPC4 agonist: opens the mouse TRPC4 cation channel; Q9QUQ5; HEK293 TRPC4beta/mu-opioid, Fluo4 calcium fluorescence; active compounds read high; B-score at 10 µM; 0.49% of 310,000 active;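 active = B-score above 5 SD of library B-scores, and initial fluorescence ratio not above library mean plus 5 SD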;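 also: positive B-score marks a calcium rise read as TRPC4 activation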
Target sequence (Q9QUQ5 whole entry, looked up): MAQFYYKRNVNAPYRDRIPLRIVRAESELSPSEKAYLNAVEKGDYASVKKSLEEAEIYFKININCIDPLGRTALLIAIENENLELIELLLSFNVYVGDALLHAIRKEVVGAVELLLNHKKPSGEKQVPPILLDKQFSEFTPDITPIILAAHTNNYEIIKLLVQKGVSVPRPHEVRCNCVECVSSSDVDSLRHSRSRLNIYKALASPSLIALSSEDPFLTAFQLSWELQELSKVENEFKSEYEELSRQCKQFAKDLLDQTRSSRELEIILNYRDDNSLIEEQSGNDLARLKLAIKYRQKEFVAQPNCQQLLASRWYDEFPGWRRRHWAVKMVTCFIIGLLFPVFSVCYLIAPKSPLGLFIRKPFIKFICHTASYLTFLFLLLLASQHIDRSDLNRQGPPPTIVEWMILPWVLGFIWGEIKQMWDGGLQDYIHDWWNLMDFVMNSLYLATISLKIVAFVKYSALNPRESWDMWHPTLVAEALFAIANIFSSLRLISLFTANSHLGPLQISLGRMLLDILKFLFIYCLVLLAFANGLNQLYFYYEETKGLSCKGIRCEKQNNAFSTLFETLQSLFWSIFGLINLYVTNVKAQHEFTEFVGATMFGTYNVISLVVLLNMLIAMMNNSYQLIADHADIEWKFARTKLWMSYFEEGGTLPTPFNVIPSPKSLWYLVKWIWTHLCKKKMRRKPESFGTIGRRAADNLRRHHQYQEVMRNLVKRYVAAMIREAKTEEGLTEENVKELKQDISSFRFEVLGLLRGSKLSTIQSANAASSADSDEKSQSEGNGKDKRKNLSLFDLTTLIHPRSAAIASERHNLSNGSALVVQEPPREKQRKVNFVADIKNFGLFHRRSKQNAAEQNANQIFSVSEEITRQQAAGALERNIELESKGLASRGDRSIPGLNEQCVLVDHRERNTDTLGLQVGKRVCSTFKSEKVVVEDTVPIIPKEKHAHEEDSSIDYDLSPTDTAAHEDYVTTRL
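Assay system: HEK293 stable line with TRPC4beta plus mu-opioid receptor; schedule: 45 min room-temperature Fluo4 loading, 110 s read; technique: kinetic Fluo4 calcium fluorescence; evaluation: integrated baseline-normalised fluorescence ratio, converted to per-well B score; controls: buffer (low) and maximal DAMGO (high)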
TRPC4 PAM: allosteric potentiators of mouse TRPC4 channel. 0.42% of 310,000 active. AID 2227. B-score at 10 µM. HEK293 TRPC4beta/mu-opioid, DAMGO EC20, Fluo-4 Ca2+ flux; active compounds read high;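 active = B-score of calcium response area above 5 SD of library B-scores, with initial fluorescence ratio within 5 SD of library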;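 also: B-score of integrated fluorescence ratio over time as area under calcium response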
TRPC6 inh: blocks the mouse TRPC6 cation channel | Q61143 | HEK293-TRPC6, membrane potential dye, ACh-evoked depolarization; active compounds read low | B-score at 10 µM | 1.1% of 310,000 active | AID 2553;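 active = B-score under library mean minus 3 SD, initial fluorescence not abnormally high, positive integrated signal ratio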;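 also: B-score derived from integrated fluorescence ratio over the kinetic read; more negative B-score means stronger inhibition of depolarization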
TRPC4 inh: inhibitors of mouse TRPC4 channel. Q9QUQ5. HEK293 TRPC4beta/mu-opioid, DAMGO-evoked Fluo4 calcium flux; active compounds read low. B-score at 10 µM. 0.39% of 300,000 active. AID 2247;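 active = B-score over 3 SD under the library average, no early fluorescence shift, positive overall ratio signal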
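Test system – stable TRPC4beta/mu-opioid receptor HEK293 cells · Probe or stimulus – DAMGO, a submaximal dose followed by a maximal one · Dosing – one concentration per compound · Signal – Fluo4 calcium fluorescence by kinetic imaging, 5 s 1 Hz baseline · Evaluation – per-well B score of integrated baseline-normalized Fluo4 ratio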
TRPC6 act: activators of mouse TRPC6 channel; Q61143; HEK293-TRPC6 membrane potential dye fluorescence; active compounds read high; B-score at 10 µM; 0.13% of 310,000 active; AID 2550;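 active = B-score of the integrated fluorescence ratio above library mean plus 3 SD, and starting fluorescence ratio within library mean plus 5 SD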;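 also: higher score means more depolarization so channel activation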
HEK293 MPD ctr: counter-screen for TRPC6 modulators: effect in parental HEK293 cells; shares compounds with TRPC6 inh; membrane potential dye fluorescence; membrane potential signal change, % at 10 µM; 51% of 2,400 active;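 active = membrane potential signal moves up or down beyond 5 SD from buffer-only wells, on both duplicate plates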
HEK293 MPD ctr 2: second check of TRPC6 modulator effects in parental HEK293 cells; shares compounds with TRPC6 inh; membrane potential dye fluorescence; after compound, maximal acetylcholine stimulation; inhibition, % at 10 µM; 14% of 2,400 active; AID 488926;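 active = membrane potential signal drops by more than 5 SD from the mean control signal, in both duplicate plates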;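 also: plate controls were acetylcholine ECmax control wells for no effect and buffer only wells for full effect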
TRPC4 ctr mod: selectivity of TRPC6 modulators against mouse TRPC4 | HEK293 TRPC4/mu-opioid, membrane potential fluorescence | 69% of 2,400 active | shares compounds with TRPC6 inh | AID 488927 | percent change from control (negative = decrease, positive = increase), % at 10 µM;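 active = membrane potential signal moved up or down beyond 5 SD of buffer control wells, in both duplicate plates, actives on both sides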;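 also: plate controls were assay buffer wells for no effect and DAMGO maximal-effect wells for full effect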
TRPC4 ctr inh 2: second check of whether TRPC6 modulators also affect mouse TRPC4. shares compounds with TRPC6 inh. inhibition, % at 10 µM. HEK293 TRPC4/mu-opioid, membrane potential dye fluorescence; stimulated with maximal-effect DAMGO. 55% of 2,400 active;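 active = drop in membrane potential signal beyond 5 SD of the control wells in both duplicate plates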;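 also: TRPC4 counter screen for TRPC6 hits run under conditions tuned for TRPC6 not TRPC4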
TRPC6 inh conf: confirmation of mouse TRPC6 inhibitors; 43% of 3,300 active; shares compounds with TRPC6 inh; inhibition, % at 10 µM; HEK293-TRPC6, membrane potential dye, ACh-evoked depolarization;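 active = fluorescence ratio falls more than 5 SD below the full-stimulation control mean, in both duplicate runs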;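 also: integrated fluorescence ratio of peak minus minimum over baseline after agonist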
TRPC6 act confirm: confirmation of mouse TRPC6 activators; HEK293-TRPC6 membrane potential dye fluorescence, FDSS; shares compounds with TRPC6 inh; 11% of 2,800 active; activation, % at 10 µM;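 active = ratio signal rise beyond 5 SD above unstimulated control wells' mean, seen in both duplicate runs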;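 also: plate controls were buffer EC0 wells for no effect and acetylcholine ECmax response for full effect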
The depositor's hits bear a star. Only some compounds are listed: those with a hit (about 2.3% of all), similar ones and a draw of the others.

For CCOC(=O)c1cnc2c(C(=O)OC)cccc2c1NCc1cccnc1 the results were TRPC4 agonist inactive, TRPC4 PAM inactive, TRPC6 inh -6.16*, TRPC4 inh inactive, TRPC6 act inactive, HEK293 MPD ctr inactive, HEK293 MPD ctr 2 inactive, TRPC4 ctr mod 14.5%*, TRPC4 ctr inh 2 inactive, TRPC6 inh conf inactive and TRPC6 act confirm inactive.
Cc1noc(C)c1C(=O)N1CCN(c2ccc(OCc3ccccc3)cc2)CC1 was read as TRPC4 agonist inactive, TRPC4 PAM inactive, TRPC6 inh inactive, TRPC4 inh inactive and TRPC6 act inactive.
`CN(C)CCN(C(=O)c1cc(Cl)sc1Cl)c1nc2ccc(F)cc2s1` gave TRPC4 agonist inactive, TRPC4 PAM inactive, TRPC6 inh inactive, TRPC4 inh inactive and TRPC6 act inactive.
For O=C(c1ccc(S(=O)(=O)N2CCCC2)cc1)N1CCN(S(=O)(=O)c2cccc(F)c2)CC1 the results were TRPC4 agonist inactive, TRPC4 PAM inactive, TRPC6 inh inactive, TRPC4 inh inactive and TRPC6 act inactive.
Screening O=C(Cn1cccn1)c1ccccc1 returned TRPC4 agonist inactive, TRPC4 PAM inactive, TRPC6 inh inactive, TRPC4 inh inactive and TRPC6 act inactive.
For Cc1ccsc1C(=O)NC(C)c1ccccc1 (stereo not given) the results were TRPC4 agonist inactive, TRPC4 PAM inactive, TRPC6 inh inactive, TRPC4 inh inactive and TRPC6 act inactive.
For CN1CCc2cc3c(c4c2[C@H]1[C@H](O)c1ccccc1-4)OCO3 the results were TRPC4 agonist inactive, TRPC4 PAM inactive, TRPC6 inh -5.09*, TRPC4 inh inactive, TRPC6 act inactive, HEK293 MPD ctr inactive, HEK293 MPD ctr 2 inactive, TRPC4 ctr mod -23.5%*, TRPC4 ctr inh 2 47.5%*, TRPC6 inh conf inactive and TRPC6 act confirm inactive.
For O=C(CSc1ccc2c(c1)OCCO2)NCCc1ccc(Cl)cc1Cl the results were TRPC4 agonist inactive, TRPC4 PAM inactive, TRPC6 inh -5.44*, TRPC4 inh inactive, TRPC6 act inactive, HEK293 MPD ctr 350.0%*, HEK293 MPD ctr 2 inactive, TRPC4 ctr mod 16.0%*, TRPC4 ctr inh 2 inactive, TRPC6 inh conf inactive and TRPC6 act confirm inactive.
Screening CC(C)Oc1cccc(C(=O)NC(=S)Nc2ccc(N3CCN(C)CC3)cc2)c1 returned TRPC4 agonist inactive, TRPC4 PAM 16*, TRPC6 inh -6.3*, TRPC4 inh inactive, TRPC6 act inactive, HEK293 MPD ctr inactive, HEK293 MPD ctr 2 inactive, TRPC4 ctr mod inactive, TRPC4 ctr inh 2 61.5%*, TRPC6 inh conf 42.5%* and TRPC6 act confirm inactive.
